Results published in publication PMC4607264 (Developmental and comparative immunology, 2014).
≈ marks a conversion by molar mass, not a printed value.

Biological target: DlRBL (Dicentrarchus labrax rhamnose-binding lectin) (Dicentrarchus labrax, UniProt A0A8P4K6Y8)
Test: inhibition of hemagglutination of rabbit erythrocytes by purified lectin
Type: biochemical
Settings: TBS pH 7.4, 5 mM CaCl2; 1% rabbit erythrocytes
Summary of the method: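 Purified lectin (250 μg/ml stock, dialysed in TBS) was serially 2-fold diluted in TBS with 0.1% gelatin. Inhibitor series of monosaccharides, disaccharides and yeast mannan were used at decreasing concentrations starting from 100 mM. Rabbit erythrocytes were washed three times in PBS and suspended at 1% in TBS-gelatin, then added in equal volume. Agglutination was scored after 1 h at 37°C.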

Minimum inhibitory concentration: 70.0 mM (≈ 12.6 mg/mL)
Compound: OC[C@H]1OC(O)[C@H](O)[C@@H](O)[C@H]1O (stereo partly drawn) [D-galactose]
